Data published in ChEMBL document CHEMBL1255300, “Pharmacodynamics of the antibacterial effect and emergence of resistance to tomopenem, formerly RO4908463/CS-023, in an in vitro pharmacokinetic model of Staphylococcus aureus infection” (Antimicrob Agents Chemother, 2008).
Values after ≈ are worked out from the molar mass of the structure shown.

Key:
Format in all cases: functional
[1] = tested on: Staphylococcus aureus; assay: Antibacterial activity against methicillin-resistant Staphylococcus aureus 33827 infected in in vitro pharmacokinetic model assessed as time required to 99% killing at 1500 mg, iv every 8 hrs using 10^8 CFU/ml inoculum
Summary of the method: (§1)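 Single-compartment dilutional in vitro PK model, 10% Mueller-Hinton broth, 37°C, stirred, dilution 132 ml/h. […] Inoculum 10^6 CFU/ml (added 45 min pre-dose) or 10^8 CFU/ml (run overnight). Viable counts by spiral plating, beta-lactamase neutralization, detection limit 10^2 CFU/ml. At least triplicate.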

[2] = tested on: Staphylococcus aureus; assay: Antibacterial activity against methicillin-resistant Staphylococcus aureus 33829 infected in in vitro pharmacokinetic model assessed as reduction in viable count at 1500 mg, iv every 8 hrs measured after 36 hrs using 10^6 CFU/ml inoculum; summary of the method: as §1
[3] = tested on: Staphylococcus aureus; assay: Antibacterial activity against methicillin-resistant Staphylococcus aureus 33922 infected in in vitro pharmacokinetic model assessed as time required to 99.9% killing at 1500 mg, iv every 8 hrs using 10^8 CFU/ml inoculum
[4] = tested on: Staphylococcus aureus; assay: Antibacterial activity against methicillin-sensitive Staphylococcus aureus
[5] = tested on: Staphylococcus aureus; assay: T>MIC in methicillin-resistant Staphylococcus aureus 33820 infected in vitro pharmacokinetic model at 750 mg, iv every 8 hrs
[6] = tested on: Staphylococcus aureus; assay: Antibacterial activity against methicillin-resistant Staphylococcus aureus 33820 infected in in vitro pharmacokinetic model assessed as reduction in viable count at 1500 mg, iv every 8 hrs measured after 12 hrs using 10^6 CFU/ml inoculum
Summary of the method: (§2)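 Single-compartment dilutional in vitro PK model, 37°C, stirred, in 10% Mueller-Hinton broth. […] Inoculum 10^6 CFU/ml from a 24-h plate culture was added 45 min before dosing. Viable counts by spiral plating on nutrient agar with β-lactamase neutralization. Log change was taken from time 0; detection limit 10^2 CFU/ml; at least triplicate.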

[7] = tested on: Staphylococcus aureus; assay: Antibacterial activity against methicillin-resistant Staphylococcus aureus 33815 infected in in vitro pharmacokinetic model assessed as reduction in viable count at 750 mg, iv every 8 hrs measured after 24 hrs using 10^6 CFU/ml inoculum; summary of the method: as §2
[8] = tested on: Staphylococcus aureus; assay: AUBKC (0 to 24 hrs) in methicillin-resistant Staphylococcus aureus 33922 infected in in vitro pharmacokinetic model at 1500 mg, iv every 8 hrs using 10^8 CFU/ml inoculum
Summary of the method: (§3)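 Single-compartment dilutional in vitro PK model at 37°C in 10% Mueller-Hinton broth, stirred, flow 132 ml/h. […] Inoculum 10^6 CFU/ml added 45 min before dosing, or 10^8 CFU/ml run overnight. Viable counts with β-lactamase neutralisation. AUBKC by log-linear trapezoidal rule, at least triplicate.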

[9] = tested on: Staphylococcus aureus; assay: T>MIC for 2-log drop in count in methicillin-resistant Staphylococcus aureus 33827 in in vitro pharmacokinetic model after 24 hrs using 10^6 CFU/ml inoculum
[10] = tested on: Staphylococcus aureus; assay: T>MIC for 2-log drop in count in methicillin-sensitive Staphylococcus aureus 5956 in in vitro pharmacokinetic model after 24 hrs using 10^6 CFU/ml inoculum
[11] = tested on: Staphylococcus aureus; assay: T>MIC for 2-log drop in count in methicillin-resistant Staphylococcus aureus 33829 in in vitro pharmacokinetic model after 24 hrs using 10^6 CFU/ml inoculum
[12] = tested on: Staphylococcus aureus; assay: T>MIC for static effect in methicillin-resistant Staphylococcus aureus 33829 in in vitro pharmacokinetic model after 24 hrs using 10^6 CFU/ml inoculum
[13] = tested on: Staphylococcus aureus; assay: Antibacterial activity against methicillin-resistant Staphylococcus aureus 33922 infected in in vitro pharmacokinetic model assessed as reduction in viable count at 750 mg, iv every 8 hrs measured after 24 hrs using 10^8 CFU/ml inoculum
[14] = tested on: Staphylococcus aureus; assay: AUBKC (0 to 48 hrs) in methicillin-resistant Staphylococcus aureus 33921 infected in in vitro pharmacokinetic model at 1500 mg, iv every 8 hrs using 10^6 CFU/ml inoculum; summary of the method: as §3
[15] = tested on: Staphylococcus aureus; assay: T>MIC for 1-log drop in count in methicillin-sensitive Staphylococcus aureus 5956 in in vitro pharmacokinetic model after 24 hrs using 10^6 CFU/ml inoculum
Summary of the method: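 Dose-ranging: 7–13 simulated regimens per strain giving T>MIC of 0–100% (MIC from 10% MHB), at 106 or 10^8 CFU/ml as stated.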

[16] = tested on: Staphylococcus aureus; assay: Antibacterial activity against methicillin-sensitive Staphylococcus aureus 5956 infected in in vitro pharmacokinetic model assessed as reduction in viable count at 1500 mg, iv every 8 hrs measured after 24 hrs using 10^6 CFU/ml inoculum
[17] = tested on: Staphylococcus aureus; assay: Antibacterial activity against methicillin-resistant Staphylococcus aureus 33921 infected in in vitro pharmacokinetic model assessed as reduction in viable count at 1500 mg, iv every 8 hrs measured after 12 hrs using 10^6 CFU/ml inoculum; summary of the method: as §1
[18] = tested on: Staphylococcus aureus; assay: Antibacterial activity against methicillin-resistant Staphylococcus aureus 33820 by broth dilution method
Summary of the method: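 Standard CLSI broth dilution MIC.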

[19] = tested on: Staphylococcus aureus; assay: Antibacterial activity against methicillin-resistant Staphylococcus aureus 33922 infected in in vitro pharmacokinetic model assessed as reduction in viable count at 750 mg, iv every 8 hrs measured after 48 hrs using 10^6 CFU/ml inoculum
[20] = tested on: Staphylococcus aureus; assay: Antibacterial activity against methicillin-sensitive Staphylococcus aureus 5956 infected in in vitro pharmacokinetic model assessed as time required to 99% killing at 1500 mg, iv every 8 hrs using 10^6 CFU/ml inoculum
[21] = tested on: Staphylococcus aureus; assay: T>MIC for 1-log drop in count in methicillin-sensitive Staphylococcus aureus 5956 in in vitro pharmacokinetic model after 24 hrs using 10^8 CFU/ml inoculum
[22] = tested on: Staphylococcus aureus; assay: T>MIC for 2-log drop in count in methicillin-resistant Staphylococcus aureus 33815 in in vitro pharmacokinetic model after 24 hrs using 10^6 CFU/ml inoculum
[23] = tested on: Staphylococcus aureus; assay: Antibacterial activity against methicillin-resistant Staphylococcus aureus
[24] = tested on: Staphylococcus aureus; assay: Antibacterial activity against methicillin-resistant Staphylococcus aureus 33922 infected in in vitro pharmacokinetic model assessed as reduction in viable count at 1500 mg, iv every 8 hrs measured after 36 hrs using 10^6 CFU/ml inoculum
[25] = tested on: Staphylococcus aureus; assay: Antibacterial activity against methicillin-resistant Staphylococcus aureus 33827 in in vitro pharmacokinetic model assessed as viable count at 4 times of MIC
Summary of the method: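 Population analysis before drug exposure (time 0). Model samples were plated on nutrient agar without drug and with tomopenem at 2×, 4× and 6× MIC (10% MHB MIC), and growth was recorded as log CFU/ml. Detection limit 2 log10.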

[26] = tested on: Staphylococcus aureus; assay: Antibacterial activity against methicillin-resistant Staphylococcus aureus 33820 infected in in vitro pharmacokinetic model assessed as reduction in viable count at 1500 mg, iv every 8 hrs measured after 36 hrs using 10^6 CFU/ml inoculum; summary of the method: as §2
[27] = tested on: Staphylococcus aureus; assay: T>MIC for 1-log drop in count in methicillin-resistant Staphylococcus aureus 33827 in in vitro pharmacokinetic model after 24 hrs using 10^6 CFU/ml inoculum
[28] = tested on: Staphylococcus aureus; assay: T>MIC in methicillin-sensitive Staphylococcus aureus 5956 infected in vitro pharmacokinetic model at 1500 mg, iv every 8 hrs

## C[C@@H](O)[C@H]1C(=O)N2C(C(=O)O)=C(S[C@H]3C[C@@H](C(=O)N4CC[C@H](NC(=O)CNC(=N)N)C4)N(C)C3)[C@H](C)[C@H]12 [TOMOPENEM]
[1]
  Time: 12 h
[2]
  log10CFU/ml: 4
[3]
  Time: 24 h
[4]
  MIC50: 0.12 µg/mL (≈ 0.223 µM)
  MIC90: 0.12 µg/mL (≈ 0.223 µM)
[5]
  fT>MIC: 73%
[6]
  log10CFU/ml: 4.2
[7]
  log10CFU/ml: 4.2
[8]
  AUBC: 100.1 log10CFU/ml.hr
[9]
  fT>MIC: 31.2%
[10]
  fT>MIC: 8.7%
[11]
  fT>MIC: 20.8%
[12]
  fT>MIC: 12.1%
[13]
  log10CFU/ml: 5
[14]
  AUBC: 38.1 log10CFU/ml.hr
[15]
  fT>MIC: 7.4%
[16]
  log10CFU/ml: 4.4
[17]
  log10CFU/ml: 3
[18]
  MIC: 16 µg/mL (≈ 29.8 µM)
[19]
  log10CFU/ml: 3.9
[20]
  Time: 5 h
[21]
  fT>MIC: 3.4%
[22]
  fT>MIC: 12.5%
[23]
  MIC50: 2 µg/mL (≈ 3.72 µM)
  MIC90: 4 µg/mL (≈ 7.44 µM)
[24]
  log10CFU/ml: 4.2
[25]
  log10CFU/ml: <2
[26]
  log10CFU/ml: 3.8
[27]
  fT>MIC: 24.4%
[28]
  fT>MIC: 100%
